KCNK9 inh – inhibitors of human KCNK9 two-pore domain potassium channel | Q9NPC2 | HEK293 KCNK9, FluxOR thallium flux fluorescence; stronger effect = lower value | B-score at 10 µM | 310,000 compounds, 1.2% hits;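 active = ratio B-score over 3 SD below the library mean, with starting fluorescence within 5 SD of its mean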;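 note: negative B-score means less thallium flux so channel inhibition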
KCNQ1 inh – inhibitors of human KCNQ1 potassium channel. 310,000 compounds, 1.3% hits. P51787. B-score at 10 µM. AID 2642. CHO-K1 KCNQ1, FluxOR thallium flux fluorescence; stronger effect = higher value;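 active = compounds whose thallium flux B-score, printed positive for inhibition, exceeds three library SD while starting fluorescence stays within three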;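 note: channel opened by potassium depolarization with thallium stimulus after 20 min compound exposure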
KCNK3 inh – human KCNK3 channel inhibition, primary screen; O14649; CHO-KCNK3 thallium flux, FluxOR fluorescence; stronger effect = lower value; B-score at 10 µM; 340,000 compounds, 0.84% hits;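 active = B-score under library mean minus 4 SD, starting fluorescence ratio at most library mean plus 5 SD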;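 note: more negative B-score means stronger inhibition of thallium flux through KCNK3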
KCNQ1 pot – potentiates or activates the human KCNQ1 potassium channel. 310,000 compounds, 0.35% hits. B-score at 10 µM. CHO-K1 KCNQ1, thallium flux FluxOR fluorescence; stronger effect = higher value. P51787;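 active = fluorescence ratio B-score, a plate-corrected score, at least three library SD, with initial intensity B-score within 5 SD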
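Test system: CHO-K1 cells stably expressing KCNQ1 / Medium: assay buffer / Also added: depolarizing K+/Tl+ stimulus, K2SO4 and Tl2SO4 each 12.5 mM in 5x stock / Incubation: 90 min dye loading and 20 min compound exposure, both at room temperature / Signal: thallium influx via FluxOR fluorescence, kinetic imaging / Evaluation: B score of baseline-normalized fluorescence ratio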
hERG protect – hERG (human) protection from proarrhythmic block | Q12809 | CHO-hERG, FluxOR thallium flux, dofetilide IC70 present | activation (rescue from dofetilide block), less the hit threshold, % at 10 µM | 310,000 compounds, 0.51% hits;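 active = activation above the mean of controls blocked by dofetilide plus 5 SD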;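 note: thallium influx through hERG after potassium depolarization seen as dye fluorescence rise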
KCNQ1 inh valid – reconfirmed blocker of the human KCNQ1 potassium channel. shares compounds with KCNQ1 inh. KCNQ1 cell line, FluxOR thallium flux fluorescence. inhibition, % at 10 µM. 1,600 compounds, 93% hits;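 active = primary screen active, with duplicate mean exceeding buffer control mean plus 3 SD of buffer wells, cut at about 28% in these data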
CHO KCNQ1 ctr – activity in parental CHO cells lacking KCNQ1; shares compounds with KCNQ1 inh; parental CHO-K1, FluxOR thallium flux fluorescence ratio; stronger effect = lower value; zero means no signal rise above baseline; fluorescence ratio (Tl flux) at 10 µM; 1,600 compounds, 21% hits; AID 588366;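 active = mean of duplicate thallium-flux fluorescence ratios in parental host cells more than 5 SD below the buffer control mean, cut at about 0.38 in these data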;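 note: ratio is peak minus minimum fluorescence divided by baseline fluorescence; actives read low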
KCNQ1 APC inh – confirmation of human KCNQ1 potassium channel inhibitors by electrophysiology. shares compounds with KCNQ1 inh. KCNQ1-CHO cells, automated patch clamp current. calls only at 10 µM. 490 compounds, 20% hits. AID 624120;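 active = KCNQ1 current drop exceeding 3 SD of negative control wells, seen in both duplicate runs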;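 note: steady state current during a 2 s step from -80 to +40 mV; negative values mean current inhibition and positive values mean potentiation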
KCNQ2 inh – KCNQ1 inhibitor that also blocks rat KCNQ2 channel. shares compounds with KCNQ1 inh. KCNQ2 cells, FluxOR thallium flux fluorescence. inhibition, % at 10 µM. 1,600 compounds, 71% hits. AID 651746;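 active = mean percent inhibition of the KCNQ2 thallium signal more than 5 SD above the buffer-only control wells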;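 note: KCNQ2 expressed in CHO cells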
KCNQ1-KCNE1 inh – KCNQ1 inhibitor that also blocks human KCNQ1/KCNE1 channel; AID 652147; KCNQ1/KCNE1 cells, FluxOR thallium flux fluorescence; shares compounds with KCNQ1 inh; inhibition, % at 10 µM; 1,600 compounds, 77% hits;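 active = mean percent inhibition of duplicate wells above the buffer-only control mean plus 3 SD of those controls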
Target sequence (P51787 whole entry, looked up): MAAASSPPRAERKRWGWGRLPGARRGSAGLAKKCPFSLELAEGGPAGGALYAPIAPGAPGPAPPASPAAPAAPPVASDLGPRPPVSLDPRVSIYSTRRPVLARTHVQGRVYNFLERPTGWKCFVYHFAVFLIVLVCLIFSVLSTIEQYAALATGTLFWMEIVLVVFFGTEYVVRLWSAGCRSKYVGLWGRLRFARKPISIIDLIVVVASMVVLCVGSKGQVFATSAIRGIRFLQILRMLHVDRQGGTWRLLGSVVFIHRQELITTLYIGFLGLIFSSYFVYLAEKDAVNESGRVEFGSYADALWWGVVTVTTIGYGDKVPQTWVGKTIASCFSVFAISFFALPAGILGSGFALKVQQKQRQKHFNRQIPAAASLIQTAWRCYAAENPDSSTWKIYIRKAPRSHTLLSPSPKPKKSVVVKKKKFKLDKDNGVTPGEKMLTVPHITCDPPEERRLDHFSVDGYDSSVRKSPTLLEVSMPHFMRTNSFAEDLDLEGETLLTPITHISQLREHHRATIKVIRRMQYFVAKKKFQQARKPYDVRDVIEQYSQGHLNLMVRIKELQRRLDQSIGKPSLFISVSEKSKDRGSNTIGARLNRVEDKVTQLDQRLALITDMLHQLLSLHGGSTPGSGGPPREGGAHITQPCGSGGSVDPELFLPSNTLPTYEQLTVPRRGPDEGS
KCNK9 inh conf – confirmation of human KCNK9 potassium channel inhibitors; 4,900 compounds, 43% hits; inhibition, % at 10 µM; HEK293 KCNK9 cells, FluxOR thallium flux fluorescence; shares compounds with KCNK9 inh;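 active = thallium signal inhibited by more than 5 SD of the compound-free buffer control wells, on both duplicate plates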
Kir21 sel – tests whether KCNK9 modulators also affect mouse Kir2.1; 4,900 compounds, 4% hits; AID 492993; inhibition, % at 10 µM; Kir2.1 cells, FluxOR thallium flux fluorescence; shares compounds with KCNK9 inh;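 active = thallium signal drop more than 5 SD beyond the mean of the no-compound control wells, seen in both duplicate plates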;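 note: signal is fluorescence rise after thallium addition divided by baseline fluorescence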
KCNK9 uninduced – second counter-screen for KCNK9 modulators: effect in non-induced cells; AID 492997; inhibition, % at 10 µM; non-induced KCNK9-HEK293, FluxOR thallium flux; 4,900 compounds, 40% hits; shares compounds with KCNK9 inh;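 active = thallium signal drop beyond 5 SD of the untreated control mean, on both duplicate plates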
KCNK3 confirm – confirmation of human KCNK3 two-pore domain potassium channel inhibitors; shares compounds with KCNK3 inh; CHO-KCNK3 thallium flux, FluxOR fluorescence; 0% buffer, 100% carvedilol maximal block; ratio percent of control, % at 10 µM; 2,400 compounds, 99% hits;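 active = ratio percent of control, averaged over triplicates, above buffer control mean plus 5 SD, cut at about 64% in these data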;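 note: ratio is the fluorescence rise from min to max over baseline after thallium stimulus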
KCNK3 noninduced – counter-screen for KCNK3 inhibitors: effect in non-induced cells; shares compounds with KCNK3 inh; non-induced KCNK3 parental cells, FluxOR thallium flux; stronger effect = lower value; thallium flux ratio (lower = more inhibition) at 10 µM; 2,400 compounds, 40% hits; AID 651747;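 active = thallium flux ratio, averaged over three wells, more than 5 SD below the buffer control mean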;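 note: host cells are CHO cells without KCNK3 induction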
Of the large screens only hits and unclear results are named; the others gave an inactive call (follow-up assays come after a bar, where shown). An excerpt weighted towards active compounds, which were near 3.1% of everything screened.

COc1ccc(Nc2nc(-c3cccc(OC)c3O)nc3ccccc23)cc1	KCNQ1 inh 7, KCNK3 inh -9.92 | KCNQ1 inh valid 167.5 | CHO KCNQ1 ctr 0.303 | KCNQ2 inh 116.0% | KCNQ1-KCNE1 inh active | KCNK3 confirm 133.0 | KCNK3 noninduced 0.146
Cc1ccn2cc(-c3cccc(NC(=O)c4cccs4)c3)nc2c1	KCNQ1 inh 8, KCNK3 inh -11.1 | KCNQ1 inh valid 57.5 | CHO KCNQ1 ctr inactive | KCNQ2 inh inactive | KCNQ1-KCNE1 inh 82.0% | KCNK3 confirm 96.0 | KCNK3 noninduced inactive
CC(C)NC(=O)N(C)C[C@H]1Oc2ccc(NC(=O)Nc3ccc(C(F)(F)F)cc3)cc2C(=O)N([C@H](C)CO)C[C@@H]1C	none (no result: KCNK9 inh, KCNQ1 inh, KCNQ1 pot, hERG protect)
Cc1c(N(C)S(=O)(=O)c2cc(C(=O)N3CCCC3)ccc2Cl)c(=O)n(-c2ccccc2)n1C	none
CCC(C)COC(=O)C(C#N)c1nc2ccccc2nc1N1CCCCC1 (configuration not stated)	KCNK9 inh -11.2, KCNQ1 inh 8 | KCNQ1 inh valid 123.0 | CHO KCNQ1 ctr inactive | KCNQ1 APC inh inactive | KCNQ2 inh 102.3% | KCNQ1-KCNE1 inh 116.0% | KCNK9 inh conf 48.5% | Kir21 sel inactive | KCNK9 uninduced 45.0% | KCNK3 confirm 117.3 | KCNK3 noninduced 0.144
CC(=O)c1c(C)[nH]c(C(=O)Nc2cccc(S(=O)(=O)N(C)c3ccccc3)c2)c1C	KCNK9 inh -8.61, KCNQ1 inh 16, KCNK3 inh -10.9 | KCNQ1 inh valid 128.0 | CHO KCNQ1 ctr 0.354 | KCNQ2 inh 143.0% | KCNQ1-KCNE1 inh 184.0% | KCNK9 inh conf inactive | Kir21 sel inactive | KCNK9 uninduced 35.5% | KCNK3 confirm 133.3 | KCNK3 noninduced 0.123
Cc1c(CCC(=O)O)c(=O)oc2cc3oc4c(c3cc12)CCCC4	none | KCNK9 inh conf inactive | Kir21 sel inactive | KCNK9 uninduced inactive
O=C(c1cnc(N2CCN(c3ccccn3)CC2)c2ccccc12)N1CCN(c2cccc(Cl)c2)CC1	KCNQ1 inh 10, KCNK3 inh -9.27 | KCNQ1 inh valid 102.0 | CHO KCNQ1 ctr 0.38 | KCNQ2 inh 119.3% | KCNQ1-KCNE1 inh 129.5% | KCNK3 confirm 97.0 | KCNK3 noninduced inactive
CN(C)S(=O)(=O)c1cccc(C(=O)Nc2cc(Cl)cc(Cl)c2)c1	KCNQ1 inh 7, KCNK3 inh -12.7 | KCNQ1 inh valid 67.0 | CHO KCNQ1 ctr inactive | KCNQ2 inh 110.0% | KCNQ1-KCNE1 inh inactive | KCNK3 confirm 125.7 | KCNK3 noninduced inactive
COc1ccc(C(=O)NCCCN2CCN(CCCNC(=O)c3ccc(OC)c(OC)c3)CC2)cc1OC	none (no result: KCNK9 inh, KCNQ1 inh, KCNQ1 pot, hERG protect)
Cc1cccc(C)c1NC(=O)c1cccc2c1C(=O)N(C1CCCCC1)C2	KCNK9 inh -19.3, KCNQ1 inh 6, KCNK3 inh -15.4 | KCNQ1 inh valid 74.5 | CHO KCNQ1 ctr inactive | KCNQ2 inh 104.7% | KCNQ1-KCNE1 inh 129.0% | KCNK9 inh conf 52.5% | Kir21 sel inactive | KCNK9 uninduced 36.0% | KCNK3 confirm 125.7 | KCNK3 noninduced 0.154
CSc1ccc(C(=O)C2CCCN(C(=O)c3cc4cc(F)ccc4[nH]3)C2)cc1 (configuration not stated)	none | KCNK9 inh conf inactive | Kir21 sel inactive | KCNK9 uninduced inactive
CCCN=C1N(C)C[C@@H]2[C@@H]3C(=O)N(C)C(=O)[C@@H]3[C@](C)(C(=O)OC)N12	none (no result: KCNK9 inh, KCNQ1 inh, KCNQ1 pot, hERG protect)
CCOC(=O)c1c(C)n(-c2ccc(C)cc2)c2ccc(O)c(CN(C)C)c12	KCNQ1 inh 6, KCNK3 inh -9.8 | KCNQ1 inh valid 37.5 | CHO KCNQ1 ctr inactive | KCNQ2 inh inactive | KCNQ1-KCNE1 inh inactive | KCNK3 confirm 117.0 | KCNK3 noninduced 0.151
COc1ccc(-c2csc(N(CC(C)C)C(=O)c3ccco3)n2)cc1	KCNQ1 inh 7, KCNK3 inh -9.86 | KCNQ1 inh valid 107.0 | CHO KCNQ1 ctr inactive | KCNQ1 APC inh active | KCNQ2 inh 80.0% | KCNQ1-KCNE1 inh 139.0% | KCNK3 confirm 161.7 | KCNK3 noninduced 0.0733
Cn1c(N2CCN(C(c3ccccc3)c3ccccc3)CC2)nc2ccccc21	KCNK9 inh -14.2, KCNQ1 inh 12, KCNK3 inh -12.7 | KCNQ1 inh valid 142.5 | CHO KCNQ1 ctr inactive | KCNQ1 APC inh inactive | KCNQ2 inh 142.3% | KCNQ1-KCNE1 inh active | KCNK9 inh conf 83.5% | Kir21 sel inactive | KCNK9 uninduced inactive | KCNK3 confirm 117.0 | KCNK3 noninduced 0.157
Cc1c(C)n(CC(O)CN2CCOCC2)c2ccccc12 (configuration not stated)	none
O=C(O)c1ccc(-c2nc(-c3cccc(C(F)(F)F)c3)cs2)cc1	none | KCNK9 inh conf inactive | Kir21 sel inactive | KCNK9 uninduced inactive
CCOc1ccc(N(CC(=O)Nc2ccc(C)c(C)c2)S(=O)(=O)c2c(C)noc2C)cc1	KCNQ1 inh 7, KCNK3 inh -9.69 | KCNQ1 inh valid 95.5 | CHO KCNQ1 ctr inactive | KCNQ1 APC inh inactive | KCNQ2 inh 112.0% | KCNQ1-KCNE1 inh 143.0% | KCNK3 confirm 93.3 | KCNK3 noninduced inactive
CNc1nc(SCc2ccc(C)cc2)nc2c1CCCC2	KCNQ1 inh 10, KCNK3 inh -10.8 | KCNQ1 inh valid 129.5 | CHO KCNQ1 ctr inactive | KCNQ1 APC inh inactive | KCNQ2 inh 101.0% | KCNQ1-KCNE1 inh 102.0% | KCNK3 confirm 134.0 | KCNK3 noninduced 0.148
O=C(Nc1ccc(Br)cc1)Nc1ccccc1Cl	KCNK9 inh -6.65, KCNQ1 inh 7, KCNK3 inh -8.73 | KCNQ1 inh valid 34.0 | CHO KCNQ1 ctr inactive | KCNQ2 inh inactive | KCNQ1-KCNE1 inh inactive | KCNK3 confirm 86.0 | KCNK3 noninduced inactive

Assay outcomes: PubChem, Johns Hopkins Ion Channel Center
